“And” between values parts separate entries of the source, which are not always exact repeats. Equal values may be shown once. Read-outs that look alike come from different tables or passages of the source.
Key:
[1] = system: UACC 903 melanoma cell line; experiment: MTS cell viability, UACC 903; format: cell-based; conditions: Homo sapiens, UACC-903, 72 h, read-out: IC50 UACC 903
How it was run: (§1)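 MTS viability assay. Cells were grown at 37°C in humidified 5% CO2: melanoma lines UACC 903 and 1205 Lu (BRAF V600E) or C8161.Cl9 and MelJuSo (BRAF wild type), or normal […]. 5×10³ cells/well were treated 48 h after seeding for 72 h with rising concentrations of free or nanoliposomal test compound (nanoliposomal: 10–100 μmol/L). IC50 came from 3 independent experiments; group values are averages across the lines.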

[2] = system: 1205 Lu melanoma cell line; experiment: MTS cell viability, 1205 Lu; format: cell-based; conditions: Homo sapiens, 72 h, read-out: IC50 1205 Lu
How it was run: as §1

cPLA2 [3] = conditions: various in-vitro studies; ref [13], [37]; cited from earlier work
[4] = mouse, in vivo
[5] = system: four melanoma cell lines (UACC 903, 1205 Lu, C8161.Cl9, MelJuSo); experiment: MTS cell viability, melanoma cell lines taken together; format: cell-based
How it was run: as §1

[6] = system: C8161.Cl9 melanoma cell line; experiment: MTS cell viability, C8161.Cl9; format: cell-based; conditions: 72 h, read-out: IC50 C8161.Cl9
How it was run: as §1

[7] = system: FF2441 normal human fibroblast cell line; experiment: MTS cell viability, FF2441; format: cell-based; conditions: FF2441, 72 h, read-out: IC50 FF2441
How it was run: as §1

Hemolytic activity = format: cell-based; conditions: human, human erythrocytes, 5% v/v suspension
How it was run: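 Erythrocytes from fresh EDTA-anticoagulated human blood, separated at 1,500 rpm for 10 min at 4°C using PBS. A 5% v/v suspension in PBS was exposed to free or nanoliposomal test compound (10–40 μmol/L), ethanol or empty liposome (negative controls), or 1% Triton X-100, at 37°C for 60 min. After a 12,000 rpm spin, supernatant A540 was read. % hemolysis = sample A540 / Triton A540 × 100.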

[8] = system: normal cells FOM103 and FF2441; experiment: MTS cell viability, normal cells taken together; format: cell-based; conditions: FF2441, read-out: average IC50 for killing normal FOM103 and FF2441
How it was run: as §1

[9] = 14-day repeated dose study to identify the MTD; conditions: for % weight loss at day 14 in Swiss Webster mice: in DMSO, i.p. daily, 14 days
[10] = system: FOM103 normal melanocytes; experiment: MTS cell viability, FOM103; format: cell-based; conditions: Melanocyte, 72 h, read-out: IC50 FOM103
How it was run: as §1

cPLA2 [11] = target: T1, cPLA2 (Homo sapiens, UniProt P47712); experiment: cPLA2 activity assay; format: biochemical
T1 sequence (P47712 1-749): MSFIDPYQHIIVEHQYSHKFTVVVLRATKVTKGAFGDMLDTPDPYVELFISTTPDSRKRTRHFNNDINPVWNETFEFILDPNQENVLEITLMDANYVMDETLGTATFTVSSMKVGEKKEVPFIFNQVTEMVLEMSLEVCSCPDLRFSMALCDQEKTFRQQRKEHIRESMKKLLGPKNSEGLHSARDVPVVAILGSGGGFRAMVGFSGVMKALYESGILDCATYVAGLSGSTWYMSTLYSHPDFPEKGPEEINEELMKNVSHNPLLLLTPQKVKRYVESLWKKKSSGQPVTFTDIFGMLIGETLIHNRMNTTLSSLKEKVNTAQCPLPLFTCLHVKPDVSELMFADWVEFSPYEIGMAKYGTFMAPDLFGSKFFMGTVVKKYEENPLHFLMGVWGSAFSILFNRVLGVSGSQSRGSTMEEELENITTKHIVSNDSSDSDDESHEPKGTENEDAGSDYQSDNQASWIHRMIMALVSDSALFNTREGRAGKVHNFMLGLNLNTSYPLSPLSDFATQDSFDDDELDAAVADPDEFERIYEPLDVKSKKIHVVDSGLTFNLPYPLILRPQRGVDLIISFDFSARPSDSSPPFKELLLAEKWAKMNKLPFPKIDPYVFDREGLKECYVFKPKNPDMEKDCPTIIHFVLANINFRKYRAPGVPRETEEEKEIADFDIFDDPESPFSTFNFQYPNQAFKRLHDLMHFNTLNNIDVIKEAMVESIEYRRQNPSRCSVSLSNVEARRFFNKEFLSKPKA
How it was run: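 Colorimetric cPLA2 assay (commercial kit) on UACC 903 lysate made in Hepes pH 7.4 with 1 mM EDTA. sPLA2 was removed by 30 kDa cutoff filtration and iPLA2 was blocked with bromoenol lactone. Lysate was treated with free or nanoliposomal test compound (0.5–10 μmol/L); DMSO or empty nanoliposome defined 100% activity. Arachidonoyl thio-PC substrate ran for 1 h, then DTNB was added and absorbance read at 414 nm.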

UACC 903 xenograft = UACC 903 xenograft tumor growth in nude mice; format: in vivo; conditions: for % in-vivo tumor inhibition at day 21 in Nude mice: in DMSO, i.p.
How it was run: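 Female athymic nude mice aged 3–4 weeks received 1×10⁶ UACC 903 cells in 0.2 mL DMEM/10% FBS subcutaneously above both rib cages. At day 8 (vascularized tumors of 50–75 mm³), mice were randomized (3/group, 2 tumors/mouse) and dosed daily i.p. with free test compound in DMSO (5 or 10 mg/kg) or DMSO vehicle for 3–4 weeks. Tumor dimensions and body weight were taken on alternate days; % inhibition was scored at day 21. Run twice independently.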

Q: What does the source list for `CCCCC/C=C\C/C=C\C/C=C\C/C=C\CCCC(=O)C(F)(F)F` [ATK, Arachidonyl trifluoromethyl ketone]?
A: IC50 [1]: 26.3 ± 2.1 µM; IC50 [2]: 26.1 ± 4.4 µM; potency in inhibiting cPLA2 over sPLA2 and iPLA2 (cPLA2 [3]): 500 fold; % weight loss at day 14 in Swiss Webster mice [4]: Animal mortality occurred; fold more effective at killing melanoma cells than normal cells ([5]; average melanoma versus average normal cells): 3 fold; IC50 ([5]; read-out: average IC50 for melanoma cells): 22 µM; IC50 [6]: 18.6 ± 3.1 µM; IC50 [7]: 63.3 ± 10.3 µM; hemolysis at 60 min (Hemolytic activity): 2 to 3%; hemolysis at 60 min, 40 μmol/L (Hemolytic activity): 2.9%; IC50 [8]: 60 µM; % weight loss at day 14 in Swiss Webster mice ([9]; 5 mg/kg body weight): No weight loss; % weight loss at day 14 in Swiss Webster mice ([9]; 10 mg/kg body weight): 3.1 ± 3.52%; % weight loss at day 14 in Swiss Webster mice ([9]; 15 mg/kg body weight): 14.5% and 14.5 ± 0.95%; % weight loss at day 14 in Swiss Webster mice ([9]; 20 mg/kg body weight): Death in 10 days; % weight loss at day 14 in Swiss Webster mice ([9]; 30 mg/kg body weight): Death in 8 days; MTD at 14 days ([9]; Swiss Webster, mouse, in vivo, ip): 10 mg/kg; IC50 [10]: 57.9 ± 10.4 µM; IC50 (cPLA2 [11]): 1.85 µM; % in-vivo tumor inhibition at day 21 in Nude mice (UACC 903 xenograft; 5 mg/kg body weight): 12.9 ± 6.30%; % in-vivo tumor inhibition at day 21 in Nude mice (UACC 903 xenograft; 10 mg/kg body weight): 32.5 ± 5.73%; changes in body weight of tumor-bearing mice (UACC 903 xenograft; 5 and 10 mg/kg i.p. daily in DMSO): did not show any significant changes in body weight; reduction in tumor volume (UACC 903 xenograft; free ATK in DMSO, 5 and 10 mg/kg (MTD) i.p. daily, 3-4 weeks): approximately 30%
